Active and inactive are the calls of the source. The rule behind the calls is not given here.

Assay [1] relates to Splenocyte. In words: In vivo inhibition of BCR signaling in female […] mouse assessed as CD69 expression at 2.9 mg/kg, po administered and measured after stimulation with anti-IgM for 18 h by flow cytometry analysis. Format: functional, organism-based. The method, boiled down:
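Female C57BL/6 mice (5/group/dose) were gavaged orally with vehicle or drug at 0.1–30 mg/kg, and spleens were harvested after 3 h. Splenocytes were stimulated with anti-IgM at 10μg/mL for 18 h at 37°C in 5% CO2, then Fc-blocked and stained for CD19 and CD69, with 7-AAD marking dead cells. CD69 on CD19+ B-cells was read by flow cytometry, acquiring >5,000 gated CD19+ cells.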

Assay [2] is described as follows: In vivo inhibition of BCR signaling in female […] mouse assessed as B-cell function at 25 mg/kg, po administered for 24 hrs and measured after stimulation with anti-IgM for 18 h by flow cytometry analysis relative to control. The class given is functional, Splenocyte. More on the design: scale not given: the % may be the effect or the level left. The method, boiled down:
(§1)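 Female C57BL/6 mice (5/group) received vehicle or 25 mg/kg drug by oral gavage at time zero, with spleens taken at time points from 3 to 24 h. Splenocytes were stimulated ex vivo with goat anti-mouse IgM at 10μg/mL for 18 h at 37°C in 5% CO2, then Fc-blocked and stained for CD19 plus CD69, CD86 or phospho-S6(S235/236), with 7-AAD to exclude dead cells. Read-out was flow cytometry on >5,000 gated CD19+ cells, compared with vehicle.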
For orientation: Flow cytometry measures light scatter and fluorescence of single cells or particles in a stream.

In assay [3] the test system is Splenocyte. In words: In vivo inhibition of BCR signaling in female […] mouse assessed as change in CD86 expression at 25 mg/kg, po administered and measured after stimulation with anti-IgM for 18 h by flow cytometry analysis. The class given is functional, organism-based. The method, boiled down: as §1
For assay [4], the system named is Splenocyte. Kind of assay: In vivo inhibition of BCR signaling in female […] mouse assessed as change in phospho-S6 expression at 25 mg/kg, po administered and measured after stimulation with anti-IgM for 18 h by flow cytometry analysis. The class given is functional, organism-based. In short, it runs like this:
as §1

`C=CC(=O)N1CCC[C@@H](n2nc(-c3ccc(Oc4ccccc4)cc3)c3c(N)ncnc32)C1` [IBRUTINIB]: the result in assay [1], in assay [3] and in assay [4] was Active. The Activity in assay [2] was approximately 70%.

Source of the values: ChEMBL document CHEMBL5678815 (Clin Cancer Res, 2017).
